Laboratory results from ChEMBL document CHEMBL2331220, “Benzimidazole clubbed with triazolo-thiadiazoles and triazolo-thiadiazines: new anticancer agents” (2013).

Tests used:
Format in all cases: functional
Hs-578T = assay: Cytotoxicity against human Hs578T cells after 48 hrs by SRB assay
Procedure, shortened: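 NCI five-dose screen: cells preincubated 24 h at 37 °C, 5% CO₂, with time-zero plates TCA-fixed. Five 10-fold dilutions (0.01–100) were added and cells incubated for 48 h, then fixed in 10% TCA for 60 min at 4 °C. Staining used 0.4% SRB in 1% acetic acid, solubilised in 10 mM Tris, with A515 read. GI₅₀, TGI and LC₅₀ were derived from Tz, control and test absorbances.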

BT-549 = assay: Cytotoxicity against human BT549 cells after 48 hrs by SRB assay; conditions: BT-549, 48 h
Procedure, shortened: (§1)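 NCI 60-line five-dose screen. Cells were preincubated 24 h at 37 °C under 5% CO2 and 100% humidity, and time-zero plates were TCA-fixed when compound was added. Five 10-fold concentrations (0.01–100) were tested for 48 h. Cells were fixed with cold TCA (final 10%, 60 min, 4 °C), stained with 0.4% SRB for 10 min, and read at 515 nm. GI50, TGI and LC50 came from growth-percentage formulas, with out-of-range values given as > or <.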

MDA-MB-231 = assay: Cytotoxicity against human MDA-MB-231 cells after 48 hrs by SRB assay; conditions: MDA-MB-231, 48 h; procedure, shortened: as §1
SN12C = assay: Cytotoxicity against human SN12C cells after 48 hrs by SRB assay
Procedure, shortened: (§2)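 NCI 60-line five-dose screen: cells plated, held 24 h at 37 °C, 5% CO₂ before treatment, with a TCA-fixed time-zero plate. Five final concentrations (0.01–100 µM, 10-fold dilutions) for 48 h. Cells fixed with cold TCA (10% final) and stained with 0.4% SRB in 1% acetic acid. Dye dissolved in 10 mM Tris and read at 515 nm. GI₅₀, TGI and LC₅₀ taken from percent-growth curves.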

ACHN = assay: Cytotoxicity against human ACHN cells after 48 hrs by SRB assay; procedure, shortened: as §1
786-0 = assay: Cytotoxicity against human 786-0 cells after 48 hrs by SRB assay; conditions: 786-0, 48 h; procedure, shortened: as §1
OVCAR-8 = assay: Cytotoxicity against human OVCAR8 cells after 48 hrs by SRB assay; conditions: OVCAR-8, 48 h; procedure, shortened: as §1
MDA-MB-435 = assay: Cytotoxicity against human MDA-MB-435 cells after 48 hrs by SRB assay; conditions: MDA-MB-435, 48 h; procedure, shortened: as §1
Malme-3M = assay: Cytotoxicity against human MALME-3M cells after 48 hrs by SRB assay; procedure, shortened: as §1
LOX IMVI = assay: Cytotoxicity against human LOXIMVI cells after 48 hrs by SRB assay; procedure, shortened: as §1
SNB-75 = assay: Cytotoxicity against human SNB75 cells after 48 hrs by SRB assay; conditions: SNB-75, 48 h; procedure, shortened: as §2
U-251 = assay: Cytotoxicity against human U251 cells after 48 hrs by SRB assay; conditions: U-251, 48 h; procedure, shortened: as §2
SNB-19 = assay: Cytotoxicity against human SNB19 cells after 48 hrs by SRB assay; conditions: SNB-19, 48 h; procedure, shortened: as §2
SF-295 = assay: Cytotoxicity against human SF295 cells after 48 hrs by SRB assay; conditions: SF-295, 48 h; procedure, shortened: as §1
SF-268 = assay: Cytotoxicity against human SF268 cells after 48 hrs by SRB assay; conditions: SF-268, 48 h; procedure, shortened: as §1
SW-620 = assay: Cytotoxicity against human SW620 cells after 48 hrs by SRB assay; conditions: SW-620, 48 h; procedure, shortened: as §2
HT-29 = assay: Cytotoxicity against human HT-29 cells after 48 hrs by SRB assay; conditions: HT-29, 48 h; procedure, shortened: as §1
RPMI-8226 = assay: Cytotoxicity against human RPMI8226 cells after 48 hrs by SRB assay; conditions: RPMI-8226, 48 h; procedure, shortened: as §1
[1] = read-out: LC50 (the source's name)
[2] = read-out: pLC50 (the source's name) (converted)

For O=C(CCc1nnc2sc(-c3ccc(Cl)cc3Cl)nn12)c1nc2ccccc2[nH]1, the GI50 (Hs-578T; read-out: GI50) was 478 nM, the CC50 (Hs-578T; [1]) was > 100000 nM and the GI50 (Hs-578T; read-out: pGI50 (converted)) was 479 nM. The CC50 (Hs-578T; [2]) was > 100000 nM, the GI50 (BT-549; read-out: GI50) was 2160 nM and the LC50 (BT-549; read-out: LC50) was > 100000 nM. The TGI (BT-549; read-out: TGI) was 4770 nM, the GI50 (BT-549; read-out: pGI50 (converted)) was 2140 nM and the LC50 (BT-549; read-out: pLC50 (converted)) was > 100000 nM. It also gave a TGI (BT-549; read-out: pTGI (converted)) of 4790 nM, a GI50 (MDA-MB-231; read-out: GI50) of 1000 nM and an LC50 (MDA-MB-231; read-out: LC50) of 5870 nM. It also gave a TGI (MDA-MB-231; read-out: TGI) of 2420 nM, a GI50 (MDA-MB-231; read-out: pGI50 (converted)) of 1000 nM and an LC50 (MDA-MB-231; read-out: pLC50 (converted)) of 5890 nM. For the same molecule, the TGI (MDA-MB-231; read-out: pTGI (converted)) was 2400 nM, the GI50 (SN12C; read-out: GI50) was 1230 nM and the TGI (SN12C; read-out: TGI) was 3100 nM. For the same molecule, the GI50 (SN12C; read-out: pGI50 (converted)) was 1230 nM, the TGI (SN12C; read-out: pTGI (converted)) was 3090 nM and the GI50 (ACHN; read-out: GI50) was 339 nM. It also gave an LC50 (50% lethal concentration) (ACHN; read-out: LC50) of 4670 nM, a TGI (ACHN; read-out: TGI) of 1350 nM and a GI50 (ACHN; read-out: pGI50 (converted)) of 339 nM. The LC50 (50% lethal concentration) (ACHN; read-out: pLC50 (converted)) was 4680 nM, the TGI (ACHN; read-out: pTGI (converted)) was 1350 nM and the GI50 (786-0; read-out: GI50) was 1590 nM. For the same molecule, the LC50 (786-0; read-out: LC50) was 5920 nM, the TGI (786-0; read-out: TGI) was 3060 nM and the GI50 (786-0; read-out: pGI50 (converted)) was 1580 nM. The LC50 (786-0; read-out: pLC50 (converted)) was 5890 nM, the TGI (786-0; read-out: pTGI (converted)) was 3090 nM and the GI50 (OVCAR-8; read-out: GI50) was 2580 nM. For the same molecule, the LC50 (lethal concentration 50%) (OVCAR-8; read-out: LC50) was > 100000 nM, the TGI (OVCAR-8; read-out: TGI) was > 100000 nM and the GI50 (OVCAR-8; read-out: pGI50 (converted)) was 2570 nM. For the same molecule, the LC50 (lethal concentration 50%) (OVCAR-8; read-out: pLC50 (converted)) was > 100000 nM, the TGI (OVCAR-8; read-out: pTGI) was > 100000 nM and the GI50 (MDA-MB-435; read-out: GI50) was 265 nM. It also gave a TGI (MDA-MB-435; read-out: TGI) of 842 nM, a GI50 (MDA-MB-435; read-out: pGI50 (converted)) of 263 nM and a TGI (MDA-MB-435; read-out: pTGI (converted)) of 851 nM. For the same molecule, the GI50 (Malme-3M; read-out: GI50) was 762 nM, the TGI (Malme-3M; read-out: TGI) was 2940 nM and the GI50 (Malme-3M; read-out: pGI50 (converted)) was 759 nM. For the same molecule, the TGI (Malme-3M; read-out: pTGI (converted)) was 2950 nM, the GI50 (LOX IMVI; read-out: GI50) was 363 nM and the TGI (LOX IMVI; read-out: TGI) was 1590 nM. It also gave a GI50 (LOX IMVI; read-out: pGI50 (converted)) of 363 nM, a TGI (LOX IMVI; read-out: pTGI (converted)) of 1580 nM and a GI50 (SNB-75; read-out: GI50) of 1960 nM. The CC50 (SNB-75; [1]) was 17100 nM, the TGI (SNB-75; read-out: TGI) was 4650 nM and the GI50 (SNB-75; read-out: pGI50 (converted)) was 1950 nM. The CC50 (SNB-75; [2]) was 17000 nM, the TGI (SNB-75; read-out: pTGI (converted)) was 4680 nM and the GI50 (U-251; read-out: GI50) was 1280 nM. For the same molecule, the CC50 (U-251; [1]) was 5340 nM, the TGI (U-251; read-out: TGI) was 2610 nM and the GI50 (U-251; read-out: pGI50 (converted)) was 1290 nM. The CC50 (U-251; [2]) was 5370 nM, the TGI (U-251; read-out: pTGI (converted)) was 2630 nM and the GI50 (SNB-19; read-out: GI50) was 1370 nM. The CC50 (SNB-19; [1]) was > 100000 nM, the TGI (SNB-19; read-out: TGI) was 5440 nM and the GI50 (SNB-19; read-out: pGI50 (converted)) was 1380 nM. The CC50 (SNB-19; [2]) was > 100000 nM, the TGI (SNB-19; read-out: pTGI (converted)) was 5500 nM and the GI50 (SF-295; read-out: GI50) was 1030 nM. It also gave a TGI (SF-295; read-out: TGI) of 2730 nM, a GI50 (SF-295; read-out: pGI50 (converted)) of 1020 nM and a TGI (SF-295; read-out: pTGI (converted)) of 2750 nM. The GI50 (SF-268; read-out: GI50) was 740 nM, the CC50 (SF-268; [1]) was 5150 nM and the TGI (SF-268; read-out: TGI) was 2140 nM. For the same molecule, the GI50 (SF-268; read-out: pGI50 (converted)) was 741 nM, the CC50 (SF-268; [2]) was 5130 nM and the TGI (SF-268; read-out: pTGI (converted)) was 2140 nM. For the same molecule, the GI50 (SW-620; read-out: GI50) was 204 nM, the CC50 (SW-620; [1]) was 2480 nM and the TGI (SW-620; read-out: TGI) was 545 nM. For the same molecule, the GI50 (SW-620; read-out: pGI50 (converted)) was 204 nM, the CC50 (SW-620; [2]) was 2510 nM and the TGI (SW-620; read-out: pTGI (converted)) was 550 nM. The GI50 (HT-29; read-out: GI50) was 362 nM, the CC50 (HT-29; [1]) was > 100000 nM and the TGI (HT-29; read-out: TGI) was 1810 nM. For the same molecule, the GI50 (HT-29; read-out: pGI50 (converted)) was 363 nM, the CC50 (HT-29; [2]) was > 100000 nM and the TGI (HT-29; read-out: pTGI (converted)) was 1820 nM. For the same molecule, the GI50 (RPMI-8226; read-out: GI50) was 352 nM, the CC50 (RPMI-8226; [1]) was > 100000 nM and the TGI (RPMI-8226; read-out: TGI) was 1760 nM. For the same molecule, the GI50 (RPMI-8226; read-out: pGI50 (converted)) was 355 nM, the CC50 (RPMI-8226; [2]) was > 100000 nM and the TGI (RPMI-8226; read-out: pTGI (converted)) was 1780 nM.
